# Columns and labels:
# [1] = target: T1, Adrenergic receptor alpha-1 (Rattus norvegicus, UniProt P15823+P23944+P43140); assay: In vitro antagonistic activity tested against the contraction induced by phenylephrine through Alpha-1 adrenergic receptor in rat thoracic aortic strips; assay type: functional
# T1 sequence (P15823 whole entry): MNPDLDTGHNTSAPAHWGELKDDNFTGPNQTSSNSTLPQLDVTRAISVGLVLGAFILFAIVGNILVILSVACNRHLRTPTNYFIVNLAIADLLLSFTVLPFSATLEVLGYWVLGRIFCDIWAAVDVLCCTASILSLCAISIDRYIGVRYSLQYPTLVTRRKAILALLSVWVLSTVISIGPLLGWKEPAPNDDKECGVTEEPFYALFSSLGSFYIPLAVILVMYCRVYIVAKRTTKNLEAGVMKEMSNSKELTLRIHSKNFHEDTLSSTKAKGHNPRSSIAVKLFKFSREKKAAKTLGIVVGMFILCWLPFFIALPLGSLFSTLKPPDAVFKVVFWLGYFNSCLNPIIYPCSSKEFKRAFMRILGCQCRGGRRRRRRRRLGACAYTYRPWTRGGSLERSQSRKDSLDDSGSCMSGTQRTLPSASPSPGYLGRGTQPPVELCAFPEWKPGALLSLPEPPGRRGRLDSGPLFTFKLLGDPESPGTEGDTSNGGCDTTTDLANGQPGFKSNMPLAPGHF
# T1 sequence (P23944 whole entry): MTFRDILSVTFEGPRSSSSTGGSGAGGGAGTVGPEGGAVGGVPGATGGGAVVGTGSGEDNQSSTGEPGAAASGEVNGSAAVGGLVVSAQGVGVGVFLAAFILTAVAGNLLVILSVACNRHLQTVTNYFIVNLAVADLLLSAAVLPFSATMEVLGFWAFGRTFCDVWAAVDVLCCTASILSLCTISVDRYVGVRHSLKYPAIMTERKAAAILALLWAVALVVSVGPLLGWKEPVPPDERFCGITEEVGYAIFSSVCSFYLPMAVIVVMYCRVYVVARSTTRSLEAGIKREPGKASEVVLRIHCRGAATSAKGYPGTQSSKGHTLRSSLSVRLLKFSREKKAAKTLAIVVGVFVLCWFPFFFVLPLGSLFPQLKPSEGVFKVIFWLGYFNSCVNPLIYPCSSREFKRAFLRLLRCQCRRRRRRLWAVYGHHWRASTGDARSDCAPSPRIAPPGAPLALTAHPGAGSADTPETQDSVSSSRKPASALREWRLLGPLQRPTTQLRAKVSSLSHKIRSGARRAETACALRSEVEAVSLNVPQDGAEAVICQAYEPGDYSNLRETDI
# T1 sequence (P43140 whole entry): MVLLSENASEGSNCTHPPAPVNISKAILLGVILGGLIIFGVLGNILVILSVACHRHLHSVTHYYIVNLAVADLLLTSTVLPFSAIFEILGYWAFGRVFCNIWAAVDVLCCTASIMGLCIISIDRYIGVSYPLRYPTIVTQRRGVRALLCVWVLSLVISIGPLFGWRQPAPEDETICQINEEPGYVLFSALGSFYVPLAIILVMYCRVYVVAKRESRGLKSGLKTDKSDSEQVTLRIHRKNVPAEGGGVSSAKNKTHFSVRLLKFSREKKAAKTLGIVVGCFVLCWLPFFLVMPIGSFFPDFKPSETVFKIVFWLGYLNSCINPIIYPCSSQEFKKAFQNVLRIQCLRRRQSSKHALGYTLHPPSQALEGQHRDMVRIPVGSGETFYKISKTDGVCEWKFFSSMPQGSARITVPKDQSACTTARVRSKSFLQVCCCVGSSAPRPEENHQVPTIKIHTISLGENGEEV
# Method in brief: (§1)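 Rat thoracic aortic strips, isometric tension; equilibrated 120 min, primed with 60 mM KCl. Cumulative phenylephrine (0.01-10 μM) curve, wash, 1 h later second cumulative curve with test drug present. pA2 from the concentration-response curves where blockade is competitive (otherwise noncompetitive); single determination.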
# [2] = target: T2, Adrenergic receptor alpha-1 (Rattus norvegicus) (UniProt P15823+P23944+P43140); assay: In vivo inhibitory activity in rats against elevation of blood pressure caused by phenylephrine (30 ug/kg, iv) through Alpha-1 adrenergic receptor, after 1 hr oral administration at dose of 10 mg/kg; assay type: functional, organism-based; set-up: dose 10 mg/kg
# Method in brief: (§2)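 Male SD rats under urethane (1 g/kg ip) and alpha-chloralose (80 mg/kg ip). Blood pressure recorded via carotid catheter and transducer, iv dosing via venous catheter. After oral drug or vehicle, phenylephrine 30 μg/kg iv. The pressor rise was expressed as % inhibition, mean ± SEM.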
# [3] = target: T3, Serotonin 2 (5-HT2) receptor (Rattus norvegicus) (UniProt P30994+P08909+P14842); assay: In vivo inhibitory activity of 10 mg/kg compound in rats against elevation of BP caused by 5-HT (300 ug/kg, iv) through 5-hydroxytryptamine 2 receptor 1 hr after oral administration; assay type: functional, organism-based; set-up: dose 10 mg/kg
# T3 sequence (P08909 whole entry, looked up): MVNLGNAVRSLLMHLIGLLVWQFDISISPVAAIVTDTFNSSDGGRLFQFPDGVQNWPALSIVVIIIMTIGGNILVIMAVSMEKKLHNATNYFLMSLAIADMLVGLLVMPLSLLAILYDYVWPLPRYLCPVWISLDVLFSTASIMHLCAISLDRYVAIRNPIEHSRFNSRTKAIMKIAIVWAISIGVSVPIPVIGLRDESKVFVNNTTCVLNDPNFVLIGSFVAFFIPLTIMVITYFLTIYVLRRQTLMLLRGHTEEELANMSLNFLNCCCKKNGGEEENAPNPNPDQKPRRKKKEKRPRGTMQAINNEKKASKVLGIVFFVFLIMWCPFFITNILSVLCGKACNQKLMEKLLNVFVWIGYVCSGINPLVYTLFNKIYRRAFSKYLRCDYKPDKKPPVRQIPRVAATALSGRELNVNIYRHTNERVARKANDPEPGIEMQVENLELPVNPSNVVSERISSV
# T3 sequence (P14842 whole entry, looked up): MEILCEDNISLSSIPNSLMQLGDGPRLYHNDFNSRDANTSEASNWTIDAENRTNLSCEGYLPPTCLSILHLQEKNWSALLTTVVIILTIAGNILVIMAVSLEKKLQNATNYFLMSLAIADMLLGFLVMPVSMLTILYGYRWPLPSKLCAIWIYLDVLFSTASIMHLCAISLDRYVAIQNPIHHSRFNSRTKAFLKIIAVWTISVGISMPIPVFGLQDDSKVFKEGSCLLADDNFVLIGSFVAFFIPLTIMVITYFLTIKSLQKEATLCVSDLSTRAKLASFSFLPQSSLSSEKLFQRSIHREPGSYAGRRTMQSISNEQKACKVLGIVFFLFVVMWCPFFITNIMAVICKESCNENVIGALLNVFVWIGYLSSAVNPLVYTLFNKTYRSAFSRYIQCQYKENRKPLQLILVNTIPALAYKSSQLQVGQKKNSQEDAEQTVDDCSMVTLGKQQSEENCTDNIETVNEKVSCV
# T3 sequence (P30994 whole entry, looked up): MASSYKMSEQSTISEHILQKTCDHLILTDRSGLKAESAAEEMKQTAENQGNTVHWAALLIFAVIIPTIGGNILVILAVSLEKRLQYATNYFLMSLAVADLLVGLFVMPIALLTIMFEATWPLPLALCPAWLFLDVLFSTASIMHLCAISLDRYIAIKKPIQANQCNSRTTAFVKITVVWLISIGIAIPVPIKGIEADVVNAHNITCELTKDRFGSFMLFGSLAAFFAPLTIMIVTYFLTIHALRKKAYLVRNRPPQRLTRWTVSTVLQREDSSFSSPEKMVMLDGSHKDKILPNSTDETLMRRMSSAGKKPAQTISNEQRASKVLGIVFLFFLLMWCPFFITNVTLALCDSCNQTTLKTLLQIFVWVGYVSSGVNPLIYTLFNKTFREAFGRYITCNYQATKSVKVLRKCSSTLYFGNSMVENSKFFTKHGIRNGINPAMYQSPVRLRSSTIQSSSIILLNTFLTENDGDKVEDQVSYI
# Method in brief: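 Male SD rats anesthetized with urethane (1 g/kg ip) plus alpha-chloralose (80 mg/kg ip). Carotid arterial catheter to a pressure transducer, venous catheter for injection. After oral drug or vehicle, 5-HT 300 μg/kg iv. The pressor phase following the brief hypotensive phase was measured and expressed as % inhibition, mean ± SEM.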
# [4] = target: Serotonin 2 (5-HT2) receptor (Rattus norvegicus, UniProt P30994+P08909+P14842); assay: In vitro antagonistic activity tested against the contraction induced by 5-HT through 5-hydroxytryptamine 2 receptor in rat thoracic aortic strips; assay type: functional
# [5] = target: T2, Adrenergic receptor alpha-1 (Rattus norvegicus); assay: In vivo inhibitory activity in rats against elevation of blood pressure caused by phenylephrine (30 ug/kg, iv) through alpha-1 receptor after 1 hr of oral administration at the dose of 10 mg/kg; assay type: functional, organism-based; set-up: dose 10 mg/kg; method in brief: as §2
# [6] = target: T1, Adrenergic receptor alpha-1; assay: In vitro antagonistic activity against the contraction induced by phenylephrine through alpha-1 receptor in rat thoracic aortic strips; assay type: functional; method in brief: as §1
# [7] = target: T2, Adrenergic receptor alpha-1 (Rattus norvegicus); assay: In vitro antagonistic activity against the contraction induced by phenylephrine through Alpha-1 adrenergic receptor in rat thoracic aortic strips; NC = non-competitive inhibition; assay type: functional; method in brief: as §1
# [8] = target: T3, Serotonin 2 (5-HT2) receptor (Rattus norvegicus); assay: In vitro antagonistic activity against the contraction induced by 5-HT through 5-hydroxytryptamine 2 receptor in rat thoracic aortic strips; NC=non competitive antagonism; assay type: functional; conditions: filed as antagonist
# Method in brief: as §1, with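 “5-HT (0.1-100” for “phenylephrine (0.01-10”, “cumulative 5-HT” for “cumulative”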
SMILES,pA2 [1],inhibition [3],pA2 [4],pA2 [6],pA2 [7],pA2 [8],inhibition [2],inhibition [5]
O=c1n(CCN2CCC(=C(c3ccc(F)cc3)c3ccc(F)cc3)CC2)nc2n1CCOC2,6.6,60%,7.2,–,–,–,10%,–
O=c1nc2sccn2c(=O)n1CCN1CCC(=C(c2ccc(F)cc2)c2ccc(F)cc2)CC1,< 6,93%,7.1,–,–,–,20%,–
O=C(c1ccc(F)cc1)C1CCN(CCn2c(=O)nc3n(c2=O)CCC3)CC1,7.1,67%,7.3,–,–,–,23%,–
O=c1n(CCN2CCC(=C(c3ccc(F)cc3)c3ccc(F)cc3)CC2)nc2n1CCCO2,7.8,89%,–,–,–,–,16%,–
O=c1nc2n(c(=O)n1CCN1CCC(=C(c3ccc(F)cc3)c3ccc(F)cc3)CC1)CCC2,–,83%,8.3,6.8,–,–,8%,–
O=C(c1ccc(F)cc1)C1CCN(CCn2c(=O)nc3sccn3c2=O)CC1,–,79%,7.9,–,Non-competitive inhibition,–,50%,–
O=C(c1ccc(F)cc1)C1CCN(CCn2nc3n(c2=O)CCOC3)CC1,6.3,62%,7.4,–,–,–,36%,–
O=C(c1ccc(F)cc1)C1(c2ccc(F)cc2)CCN(CCn2nc3n(c2=O)CCCC3)CC1,< 6,11%,6,–,–,–,6%,–
O=C(c1ccc(F)cc1)C1CCN(CCn2nc3n(c2=O)CCCC3)CC1c1ccc(F)cc1 (configuration not stated),6.8,90%,6.8,–,–,–,15%,–
O=c1n(CCN2CCC(=C(c3ccc(F)cc3)c3ccc(F)cc3)CC2)nc2n1CCSC2,7.5,67%,7.8,–,–,–,4%,–
O=C(c1ccc(F)cc1)C1(O)CCN(CCn2c(=O)nc3n(c2=O)CCCC3)CC1,7.2,83%,6.7,–,–,–,20%,–
O=C(c1ccc(F)cc1)C1CCN(CCCn2c(=O)nc3n(c2=O)CCCC3)CC1,7.3,78%,6.5,–,–,–,53%,–
COc1ccc(C(=C2CCN(CCn3nc4n(c3=O)CCCC4)CC2)c2ccc(OC)cc2)cc1,–,41%,6.8,7.2,–,–,–,4%
O=C(c1ccc(F)cc1)C1CCN(CCn2c(=O)nc3n(c2=O)CCCCC3)CC1,6.9,78%,7.8,–,–,–,15%,–
O=C(c1ccc(F)cc1)C1CCN(CCn2c(=O)nc3ccccn3c2=O)CC1,7.5,–,8.1,–,–,–,–,–

# The next lines start with results.
pA2 [1],inhibition [3],pA2 [4],pA2 [6],pA2 [7],pA2 [8],SMILES,inhibition [2],inhibition [5]
7,85%,6.8,–,–,–,O=C(c1ccc(F)cc1)C1(O)CCN(CCn2nc3n(c2=O)CCCC3)CC1,15%,–
–,90%,8.5,7,–,–,O=c1n(CCN2CCC(=C(c3ccc(F)cc3)c3ccc(F)cc3)CC2)nc2n1CCCCC2,–,3%
–,–,–,–,Non-competitive inhibition,Non-competitive antagonist,O=C(c1ccc(F)cc1)C1CCN(CCCn2nc3n(c2=O)CCCCC3)CC1,–,–
–,74%,7.1,6.9,–,–,O=c1n(CCN2CCC(=C(c3ccc(F)cc3)c3ccc(F)cc3)CC2)nc2n1CCC2,–,6%
6.4,84%,7.3,–,–,–,O=c1n(CCN2CCC(=C(c3ccccc3)c3ccc(F)cc3)CC2)nc2n1CCCCC2,7%,–
–,93%,8.3,6.8,–,–,O=c1nc2n(c(=O)n1CCN1CCC(=C(c3ccc(F)cc3)c3ccc(F)cc3)CC1)CCCC2,–,12%
6.3,32%,6.7,–,–,–,N#CC(=C1CCN(CCn2nc3n(c2=O)CCCC3)CC1)c1ccc(F)cc1,2%,–
6.4,65%,6.8,–,–,–,O=C(c1ccc(F)cc1)C1CCN(CCn2nc3n(c2=O)CCC3)CC1,36%,–
–,–,–,–,Non-competitive inhibition,Non-competitive antagonist,O=C(c1ccc(F)cc1)C1CCN(CCn2nc3n(c2=O)CCCCC3)CC1,–,–
< 6,42%,7,–,–,–,O=c1n(CCN2CCC(=C(c3ccccc3)c3ccccc3)CC2)nc2n1CCCCC2,3%,–
< 6,91%,7.4,–,–,–,O=C(c1ccc(F)cc1)C1CCN(CCn2nc3n(c2=O)CCCC3)CC1,32%,–
7.6,72%,7.3,–,–,–,O=C(c1ccc(F)cc1)C1(O)CCN(CCCn2nc3n(c2=O)CCCCC3)CC1,–,–
7.8,–,7.7,–,–,–,O=C(c1ccc(F)cc1)C1CCN(CCCn2nc3n(c2=O)CCCC3)CC1,–,–

# — ChEMBL document CHEMBL1126018, “Syntheses and 5-HT2 antagonist activity of bicyclic 1,2,4-triazol-3(2H)-one and 1,3,5-triazine-2,4(3H)-dione derivatives” (J Med Chem, 1992)
